Screening results from PubChem BioAssay.
Shown are actives, neighbours in structure and some others; about 4.7% of the full set was active somewhere.
RGS4 inh = inhibitors of human RGS4 | P49798 | HEK293 M3R/RGS4 inducible, Fluo-4 calcium flux; stronger effect = higher value; triggered by carbachol at its EC20 | B-score at 10 µM | hit rate 0.45% among 310,000;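 active = B-score, a plate-corrected calcium signal, over three deviations above library mean, with baseline fluorescence within five deviations of library mean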;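 note: RGS4 expression induced by doxycycline in cells with stable M3 receptor; B-score is computed from the integrated fluorescence ratio over baseline after carbachol; higher B-score means a larger calcium signal and so more RGS4 inhibition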
MrgX1 antagonist = antagonists of human MrgX1 receptor; Q96LB2; MRGX1-HEK293 calcium flux, Fluo-4, BAM8-22 antagonism; stronger effect = lower value; hit rate 1.3% among 310,000; B-score at 10 µM;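 active = calcium-response B-score plate-corrected more than 3 library SD below zero, starting fluorescence within 5 deviations, no agonist response on first addition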;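 note: peak minus trough fluorescence over baseline after final BAM8-22 challenge near maximal dose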
MrgX1 PAM = allosterically activates human MrgX1 receptor signaling; Q96LB2; MrgX1-HEK293, Fluo-4 calcium flux, FDSS; stronger effect = higher value; B-score at 10 µM; hit rate 0.63% among 310,000;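 active = plate-corrected calcium response at least 3 library SD above typical, normal starting fluorescence, not activating the receptor alone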;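 note: compound read alongside a low EC10 to EC30 dose of BAM8-22 agonist; peak minus trough fluorescence over baseline measured at the second addition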
KCC2 mod = modulators of human KCC2 chloride dependent transport. Q9H2X9. hit rate 2.2% among 190,000. AID 1456. B-score of Tl+ flux slope (higher = more flux/activation; lower = inhibition) at 10 µM. KCC2 cells, thallium flux FluoZin-2 fluorescence;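 active = thallium flux slope and its plate-corrected score both differing from the plate sample mean at a set confidence after two filtering rounds, in either direction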;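 note: slope of fluorescence scaled to starting intensity during 10 to 20 s after thallium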
Target sequence (Q9H2X9 whole entry, looked up): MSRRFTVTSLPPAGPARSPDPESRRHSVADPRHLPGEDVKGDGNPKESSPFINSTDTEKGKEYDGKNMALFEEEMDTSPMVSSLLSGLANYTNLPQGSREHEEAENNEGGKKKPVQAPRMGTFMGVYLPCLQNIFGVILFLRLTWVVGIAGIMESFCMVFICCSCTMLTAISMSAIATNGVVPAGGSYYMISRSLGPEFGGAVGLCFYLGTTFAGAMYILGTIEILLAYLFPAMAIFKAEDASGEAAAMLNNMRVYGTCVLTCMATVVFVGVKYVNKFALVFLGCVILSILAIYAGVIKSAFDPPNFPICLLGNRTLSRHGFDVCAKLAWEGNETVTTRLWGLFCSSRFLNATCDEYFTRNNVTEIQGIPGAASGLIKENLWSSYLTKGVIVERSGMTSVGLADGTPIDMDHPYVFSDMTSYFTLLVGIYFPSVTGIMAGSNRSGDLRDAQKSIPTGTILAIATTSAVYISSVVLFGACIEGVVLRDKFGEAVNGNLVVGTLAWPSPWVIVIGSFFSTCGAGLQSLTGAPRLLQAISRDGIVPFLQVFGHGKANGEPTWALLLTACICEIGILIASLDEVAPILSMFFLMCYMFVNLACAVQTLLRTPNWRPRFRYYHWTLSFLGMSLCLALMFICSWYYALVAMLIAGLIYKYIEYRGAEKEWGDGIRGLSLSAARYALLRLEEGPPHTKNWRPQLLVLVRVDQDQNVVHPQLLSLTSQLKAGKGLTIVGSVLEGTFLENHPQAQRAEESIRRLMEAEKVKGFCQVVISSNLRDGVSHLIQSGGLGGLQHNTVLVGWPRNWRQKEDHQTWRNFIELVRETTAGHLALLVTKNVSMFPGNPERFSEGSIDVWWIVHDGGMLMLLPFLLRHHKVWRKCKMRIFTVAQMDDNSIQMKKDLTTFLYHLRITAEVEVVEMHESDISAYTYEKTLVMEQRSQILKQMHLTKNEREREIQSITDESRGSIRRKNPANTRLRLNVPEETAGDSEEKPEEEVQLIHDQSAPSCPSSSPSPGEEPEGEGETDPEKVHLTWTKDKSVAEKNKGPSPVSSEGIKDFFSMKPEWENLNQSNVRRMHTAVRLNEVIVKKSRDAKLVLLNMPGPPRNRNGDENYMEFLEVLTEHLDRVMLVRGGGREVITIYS
RGS4 act = RGS4 potentiation or activation; B-score at 10 µM; hit rate 0.92% among 310,000; HEK293 M3R/inducible RGS4, carbachol calcium flux Fluo4; stronger effect = lower value;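 active = B-score of the integrated calcium signal more than 4 SD below the library mean, with starting fluorescence not abnormally high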;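 note: negative B-score means reduced calcium response which marks RGS4 activation or potentiation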
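Assay system: HEK293 FlpIn-TREx cells, stable M3R, doxycycline-inducible RGS4 / Probe or stimulus: carbachol, ECmax concentration / Times: overnight RGS4 induction, 30 min dye load 37 °C, 20 min compound RT / Signal: kinetic calcium fluorescence imaging with Fluo4-AM dye, 2 µM / Measure: Agonist-evoked peak-minus-minimum fluorescence over baseline, integrated ratio, B score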
MrgX1 ag = agonists of human MrgX1 receptor | Q96LB2 | MrgX1-HEK293 cells, Fluo-4 calcium fluorescence, agonist mode; stronger effect = higher value | B-score at 10 µM | hit rate 0.44% among 310,000;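 active = calcium response B-score plate-corrected fluorescence ratio at least 3 library SD, with starting fluorescence B-score inside 5 SD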
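System – MrgX1-expressing HEK293 cells · Incubation – cells plated overnight, dye loaded 0.5 h 37 °C, 0.5 h room temperature · Technique – kinetic Fluo-4 NW fluorescence of intracellular calcium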
MrgX1 antag conf = reconfirmed antagonist of human MrgX1 receptor signaling; shares compounds with MrgX1 antagonist; remaining BAM8-22 calcium response % of control (stronger effect = lower value), % at 10 µM; hit rate 19% among 2,300; MrgX1-HEK293, BAM8-22 calcium flux, Fluo-4; stronger effect = lower value;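 active = remaining agonist calcium response no higher than 100% minus 3 SD of agonist-only control wells, with starting fluorescence near control levels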;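 note: agonist BAM8-22 given at a near maximal EC90 to ECmax level; peak minus minimum fluorescence divided by baseline after agonist addition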
HEK293 Ca flux = counter-screen for MrgX1 antagonists: effect in parental HEK293 cells. shares compounds with MrgX1 antagonist. Fluo-4 calcium fluorescence, FDSS. fluorescence ratio F(max-min)/F0 at 10 µM. hit rate 2% among 4,000;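 active = duplicate-averaged calcium fluorescence ratio at least three times the standard deviation of buffer wells, a nonspecific response in parental cells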
HEK293 Ca counter = activity in parental HEK293 cells without MrgX1; shares compounds with MrgX1 antagonist; parental HEK293 calcium flux, Fluo-4 fluorescence ratio; stronger effect = higher value; fluorescence ratio F(max-min)/F0 at 10 µM; hit rate 0.4% among 4,000; AID 624114;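 active = calcium fluorescence ratio, averaged over duplicates, at least 3 SD of the buffer-well ratio, meaning a nonspecific response in receptor-free cells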;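 note: untransfected parental HEK293 lacking MrgX1 used as counterscreen for MrgX1 allosteric activators; fluorescence change taken during the second addition on a kinetic imager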
HEK293 Ca cntr2 = activity in parental HEK293 cells lacking MrgX1 receptor. shares compounds with MrgX1 antagonist. Fluo-4 calcium fluorescence (FDSS); stronger effect = higher value. fluorescence ratio F(max-min)/F0 at 10 µM. hit rate 8.7% among 4,000. AID 624115;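 active = calcium fluorescence ratio at least three times the spread of buffer wells, meaning a non-specific response in parental cells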
* marks the source's active call; other numbers are inactive results; i = inactive; . = no result shown.

SMILES	RGS4 inh	MrgX1 antagonist	MrgX1 PAM	KCC2 mod	RGS4 act	MrgX1 ag	MrgX1 antag conf	HEK293 Ca flux	HEK293 Ca counter	HEK293 Ca cntr2
CCOC(=O)Cn1c(=O)cc(C)c2ccccc21	i	-8.5*	i	0.19	i	i	i	i	i	i
COc1ccc(CNC(=O)C2CCCN2C)cc1OC (centres undefined)	i	i	i	-0.024	i	i	.	.	.	.
O=C(c1ccc2c(c1)OCO2)N1CCC(Cc2ccccc2)CC1	i	i	i	-3.2	i	i	.	.	.	.
Cc1ccc(-c2csc(NC(=O)c3ccc4c(=O)n5c(nc4c3)CCCCC5)n2)cc1	i	-5.5*	i	-0.049	i	i	71%*	i	i	i
O=C(NCCOc1ccccc1)c1cc(S(=O)(=O)N2CCOCC2)ccc1F	i	i	i	.	i	i	.	.	.	.
Cc1ccc(NC(=O)Nc2ccc3c(c2)nc(C)n3C)cc1	i	i	i	0.89	i	i	.	.	.	.
O=C(Nc1ccccc1C(=O)Nc1ccc(Br)cn1)c1cccc([N+](=O)[O-])c1	i	i	i	.	i	i	.	.	.	.
Cc1ccc2nc(-c3ccc(NC(=O)CSc4ccccc4)cc3)[nH]c2c1	i	-5.3*	i	.	i	i	i	i	i	i
COc1cc(SC)ccc1C(=O)NCCCn1ccnc1	i	i	i	.	i	i	.	.	.	.
Cn1c(=O)c2nnn(/N=C(\c3ccccc3)C3CC3)c2n(C)c1=O	i	-5.1*	i	.	i	i	68%*	i	i	i
O=C(O)c1cc(C(=O)O)cc(-c2ccc(/C=c3/sc4nc5ccccc5n4c3=O)o2)c1	.	.	.	0.029	.	.	.	.	.	.
O=C(COC(=O)/C=C/c1ccccc1)NCCNC(=O)COC(=O)/C=C/c1ccccc1	i	i	i	.	i	i	.	.	.	.
CC(=O)Nc1ccc(N(C(=O)c2ccccn2)C(C(=O)NC2CCCCC2)c2ccc(F)cc2)cc1 (centres undefined)	i	i	i	.	i	i	.	.	.	.
Cc1ccc(CNc2cnccn2)cc1	i	-6.1*	i	-0.046	i	i	i	i	i	i
CC(C)Cc1ccc(CN2CCCC(NC(=O)CSc3nncn3C)C2)cc1 (centres undefined)	i	i	i	.	i	i	.	.	.	.
Cc1ccc(-c2nc3ccccc3[nH]2)cc1NC(=O)c1sc2cc(Cl)ccc2c1Cl	i	i	i	0.97	i	i	.	.	.	.
COc1c(C(=O)Nc2nnc(C3CC3)s2)csc1Cl	i	i	i	.	i	i	.	.	.	.
O=C(CSc1nc2c(c(=O)n1-c1ccccc1)SCC2)NCC1CCCO1 (centres undefined)	i	i	i	-0.78	i	i	.	.	.	.
CC(C)(C)OC(=O)N1Cc2ccccc2C[C@H]1C(=O)NCC(=O)NCC1CCCO1 (some centres undefined)	i	i	i	.	i	i	.	.	.	.
Cc1c(C(=O)Oc2ccc(-c3cnc4ccccc4n3)cc2)cccc1[N+](=O)[O-]	i	i	i	.	i	i	.	.	.	.
Oc1ccccc1-c1nnc(SCCN2CCOCC2)n1Cc1ccccc1	i	-6.8*	i	.	i	i	i	i	i	i
COc1ccc(NC(=O)c2nnn(Cc3ccc(SC)cc3)c2N)c(OC)c1	i	-4.7*	i	.	i	i	i	i	i	i
CCOc1ccc(C(=O)NCC(=O)OCC(=O)N2CCCC2)cc1	i	i	i	0.33	i	i	.	.	.	.
O=C(COC(=O)CC1Sc2ccccc2NC1=O)NCc1ccccc1 (centres undefined)	i	-11*	i	.	i	i	i	i	i	i
CCCCn1c(N)c(N(CCOC)C(=O)c2ccc3c(c2)C(=O)N(c2ccccc2C)C3=O)c(=O)[nH]c1=O	i	i	i	.	i	i	.	.	.	.
SMILES	RGS4 inh	MrgX1 antagonist	MrgX1 PAM	KCC2 mod	RGS4 act	MrgX1 ag	MrgX1 antag conf	HEK293 Ca flux	HEK293 Ca counter	HEK293 Ca cntr2
Cn1c(=O)c2c(nc(CN3CCOCC3)n2CCc2ccccc2)n(C)c1=O	i	-4.9*	i	0.24	i	i	i	i	i	i
O=C(c1ccc(S(=O)(=O)Cc2ccccc2F)c([N+](=O)[O-])c1)N1CCCCCC1	i	i	i	-0.13	i	i	.	.	.	.
COc1ccc(Cl)cc1NC(=O)CN(C)C(=O)Cc1ccsc1	i	-6.8*	i	.	i	i	i	i	i	i
CSc1cccc(CN2CCN(Cc3ccccc3)C(CCO)C2)c1 (centres undefined)	i	-5.2*	i	0.55	i	i	83%*	i	i	i
CN(C)S(=O)(=O)c1ccc(C(=O)Nc2ccc(S(=O)(=O)NC3=NCCCCC3)cc2)cc1	i	-7.5*	i	1.6	i	i	i	i	i	i
Nc1nc(N)c(Cc2ccc(Cl)cc2Cl)c(N)n1	i	-4.8*	i	0.015	i	i	71%*	i	i	i
CCCCNC(=O)N1CCOCCOCCN(C(=O)NCCCC)CCOCC1	i	-4.6*	i	.	i	i	i	i	i	i
O=C(NCCCCNC(=O)c1cccnc1Cl)c1cccnc1Cl	i	-4.8*	i	.	i	i	i	i	i	i
COc1ccccc1/C=N/NC(=O)CC(=O)NCc1ccccc1	i	i	i	-0.36	i	i	.	.	.	.
Cc1ccc2nsnc2c1S(=O)(=O)N1CCN(Cc2ccc3c(c2)OCO3)CC1	i	-7.5*	i	.	i	i	i	i	i	i
Cn1c(N)c(C(=O)COC(=O)[C@@H]2CCCN2S(=O)(=O)c2ccc(Cl)cc2)c(=O)n(C)c1=O	i	-6.1*	i	-0.63	i	i	i	i	i	i
